For test [1], the system named is NCI/ADR-RES. Kind of test: Antiproliferative activity against human NCI/ADR-RES cells assessed as reduction in cell viability after 48 hrs by CellTiter-Blue assay. Format: functional. Particulars: read-out: LC50 (the source's name). In outline:
(§1)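 Cells grown in RPMI1640 with 10% FBS at 37 °C, 5% CO₂. 5,000–10,000 cells/well were pre-incubated overnight, and a time-zero CellTiter-Blue read was taken. Six 10-fold dilutions (top final 10 μM) were applied for 48 h, followed by 0.125 mg/mL CellTiter-Blue for 2–4 h. Resorufin fluorescence was read at ex 560/em 590 nm. […] Triplicates.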
(In general: Alamar Blue is a resazurin reagent that responds to reducing activity.)

Test [2] concerns SK-OV-3. Kind of test: Antiproliferative activity against human SKOV3 cells assessed as reduction in cell viability after 48 hrs by CellTiter-Blue assay. In kind it is functional. The note with it: SK-OV-3, 48 h, read-out: LC50 (the source's name). A digest of the protocol: as §1
The test system of test [3] is MDA-MB-468. Nature of the test: Antiproliferative activity against human MDA-MB-468 cells assessed as reduction in cell viability after 48 hrs by CellTiter-Blue assay. Particulars: MDA-MB-468, 48 h, read-out: LC50 (the source's name). Format: functional. In outline:
as §1

The test system of test [4] is MV4-11. Nature of the test: Down regulation of STAT5 in human MV4-11 cells harboring wild type p53/FLT3-ITD mutant at 50 to 200 nM after 24 hrs by Western blot analysis. Format: functional, cell-based. A digest of the protocol: (§2)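 Cells (1,500,000 per well) grown 12 h, then drug-treated as specified. Lysed in RIPA buffer, sonicated, centrifuged, protein normalized by BCA. Run on 4–12% Bis-Tris gels in MES, transferred, probed overnight at 4 °C with primary antibodies at 1/1000. Actin served as reference for LC3-II quantitation.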

In test [5] the test system is MV4-11. Kind of test: Induction of apoptosis in human MV4-11 cells harboring wild type p53/FLT3-ITD mutant assessed as XIAP degradation at 50 to 200 nM after 24 hrs by Western blot analysis. Format: functional, cell-based. In outline: as §2
Background: A western blot detects proteins with antibodies after separation by electrophoresis.

Test [6] concerns MV4-11. Nature of the test: Induction of apoptosis in human MV4-11 cells harboring wild type p53/FLT3-ITD mutant assessed as upregulation of P21WAF1/Cip1 expression at 50 to 200 nM after 24 hrs by Western blot analysis. Format: functional, cell-based. In outline: as §2
Test [7] concerns SR. Kind of test: […] in human SR cells harboring wild type p53 assessed as pro-caspase 3 cleavage at 50 to 200 nM after 24 hrs by Western blot analysis. In kind it is cell-based.

Activity calls are given as the source filed them. The rule behind the calls is not given here. A value given as a limit tells only on which side of the number the result lay.

`CCCNNC(=O)/C=C/c1ccc(CNCCc2c(C)[nH]c3ccccc23)cc1.O=C(O)C(F)(F)F`: the CC50 in test [1], in test [2] and in test [3] was over 10 µM in each case. Also, the result in test [4], in test [5], in test [6] and in test [7] was Active.

The values are drawn from ChEMBL document CHEMBL4342521 (J Med Chem, 2020).
